{"source": "the RNAGym collection of RNA variant scans (doi:10.1038/nmeth.2970)", "parents": {"B1": {"name": "NELF-E aptamer (parent)", "chain": "CCCAACGACUGCCGAGCGAGAUUACGCUUGAGCGCCCCACUGAGGAUGCCCACGGGCGAUUGGGGCACGG"}}, "data": [{"variants_of": "B1", "experiment": "HiTS-RAP", "settings": "with NELF-E (Drosophila)", "procedure,_shortened": "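Aptamer DNA templates carrying a T7 promoter and ter site were sequenced on an Illumina GAIIx flowcell, then transcribed in situ by T7 RNA polymerase and halted by GST-Tus (30 minutes, 37°C). Clusters were imaged after 30-minute room-temperature equilibration with NELF-E-mOrange at 0.064 to 1000 nM in HEPES binding buffer, and only the first binding curve was used. Intensities were normalised to sequencing intensity and averaged per sequence. Kd came from weighted Hill fits, keeping fits with variance below 1,000,000.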", "units": {"Kd": "nM"}, "values": [{"variant": "CCCAACGGCUGCCGAGCGAGAUUACGCAUGAGCGCCCCACUGAGGAUGCCCACGGGCGAUUGGGGCACGG", "Kd": 4.13}, {"variant": "CCCAACGGCUGCCGAGCGAGAUUACGCCUGAGCGCCCCACUGAGGAUGCCCACGGGCGAUUGGGGCACGG", "Kd": 7.19}, {"variant": "CCCAACGGCUGCCGAGCGAGAUUACGCGUGAGCGCCCCACUGAGGAUGCCCACGGGCGAUUGGGGCACGG", "Kd": 6.24}, {"variant": "CCCAACGGCUGCCGAGCGAGAUUACGCUUGAGCGCCCCACUGAGGAUGCCCACGGGCGAUUGUGGCACGG", "Kd": 11}, {"variant": "CCCAACGGCUGCCGAGCGAGAUUACGCUUGAGCGCCCCACUGAGGAUGCCCACGGGCGAUUGAGGCACGG", "Kd": 16.1}, {"variant": "CCCAACGUCUGCCGUGCGAGAUUACGCUUGAGCGCCCCACUGAGGAUGCCCACGGGCGAUUGGGGCACGG", "Kd": 7.15}, {"variant": "CCCAACGUCUGCCGGGCGAGAUUACGCUUGAGCGCCCCACUGAGGAUGCCCACGGGCGAUUGGGGCACGG", "Kd": 5.78}, {"variant": "CCCAACGGCUGCCGAGCGAGAUUACGCUUGAGCGCUCCACUGAGGAUGCCCACGGGCGAUUGGGGCACGG", "Kd": 6.33}, {"variant": "CCCAACGUCUGCCGAGCGAGAUUACGCUUGUGCGCCCCACUGAGGAUGCCCACGGGCGAUUGGGGCACGG", "Kd": 7.11}, {"variant": "CCCAACGUCUGCCGAGCGAGAUUACGCUUGGGCGCCCCACUGAGGAUGCCCACGGGCGAUUGGGGCACGG", "Kd": 8.05}, {"variant": "CCCAACGUCUGCCGAGCGAGAUUACGCUUGAGCGCCCCACUGAGGUUGCCCACGGGCGAUUGGGGCACGG", "Kd": 43.1}, {"variant": "CCCAACGUCUGCCGAGCGAGAUUACGCUUGAGCGCCCCACUGAGGGUGCCCACGGGCGAUUGGGGCACGG", "Kd": 50}, {"variant": "CCCAACGGCUGCCGAGCGAGAUUACGCUUGAGCGCCCCACUAAGGAUGCCCACGGGCGAUUGGGGCACGG", "Kd": 44.1}, {"variant": "CCCAACGGCUGCCGAGCGAGAUUACGCUAGAGCGCCCCACUGAGGAUGCCCACGGGCGAUUGGGGCACGG", "Kd": 7.95}, {"variant": "CCCAACGGCUGCCGAGCGAGAUUACGCUCGAGCGCCCCACUGAGGAUGCCCACGGGCGAUUGGGGCACGG", "Kd": 5.69}, {"variant": "CCCAACGGCUGCCGAGCGAGAUUACGCUGGAGCGCCCCACUGAGGAUGCCCACGGGCGAUUGGGGCACGG", "Kd": 5.77}, {"variant": "CCCAACGUCUGCCGAGCGUGAUUACGCUUGAGCGCCCCACUGAGGAUGCCCACGGGCGAUUGGGGCACGG", "Kd": 6.78}, {"variant": "CCCAACGUCUGCCGAGCGGGAUUACGCUUGAGCGCCCCACUGAGGAUGCCCACGGGCGAUUGGGGCACGG", "Kd": 6.26}, {"variant": "CCCAACGGCUGCCGAGCGAGAUUACGCUUGAGCGCCCCACUGAGGAUGCCCAUGGGCGAUUGGGGCACGG", "Kd": 4.94}, {"variant": "CCCAACGUCUGCCGAGCGAGAUUACGCUUGAGCGCCCCACUGGGGAUGCCCACGGGCGAUUGGGGCACGG", "Kd": 25.7}, {"variant": "CCCAACGUCUGCCGAGCGAGAUUACGCUUGAGCGCCCCACUGUGGAUGCCCACGGGCGAUUGGGGCACGG", "Kd": 104}, {"variant": "CCCAACGGCUGCCGAGCGAGAUUACACUUGAGCGCCCCACUGAGGAUGCCCACGGGCGAUUGGGGCACGG", "Kd": 4.49}, {"variant": "CCCAACGGCUGCCGAGUGAGAUUACGCUUGAGCGCCCCACUGAGGAUGCCCACGGGCGAUUGGGGCACGG", "Kd": 4.94}, {"variant": "CCCAACGGCUGCCGAGCGAGAUUACGCUUGAGCGCCCCACUGAGGAGGCCCACGGGCGAUUGGGGCACGG", "Kd": 7.16}, {"variant": "CCCAACGGCUGCCGAGCGAGAUUACGCUUGAGCGCCCCACUGAGGAAGCCCACGGGCGAUUGGGGCACGG", "Kd": 10.9}, {"variant": "CCCAACGUCUGCCGAGCGAGGUUACGCUUGAGCGCCCCACUGAGGAUGCCCACGGGCGAUUGGGGCACGG", "Kd": 6.05}, {"variant": "CCCAACGUCUGCCGAGCGAGUUUACGCUUGAGCGCCCCACUGAGGAUGCCCACGGGCGAUUGGGGCACGG", "Kd": 7.37}, {"variant": "CCCAACGGCUGCCGAGCGAGAUUACGCUUGAGCGCCCCACUGAGGAUGUCCACGGGCGAUUGGGGCACGG", "Kd": 16.8}, {"variant": "CCCAACGUCUGCCGAGCGAGAUUACGCUUGAGCGCCCCACUGAGGAUGCCCGCGGGCGAUUGGGGCACGG", "Kd": 5.67}, {"variant": "CCCAACGUCUGCCGAGCGAGAUUACGCUUGAGCGCCCCACUGAGGAUGCCCUCGGGCGAUUGGGGCACGG", "Kd": 17.4}, {"variant": "CCCAACGGCUUCCGAGCGAGAUUACGCUUGAGCGCCCCACUGAGGAUGCCCACGGGCGAUUGGGGCACGG", "Kd": 6.74}, {"variant": "CCCAACGGCUACCGAGCGAGAUUACGCUUGAGCGCCCCACUGAGGAUGCCCACGGGCGAUUGGGGCACGG", "Kd": 6.3}, {"variant": "CCCAACGGCUGCCGAGCGAGAUCACGCUUGAGCGCCCCACUGAGGAUGCCCACGGGCGAUUGGGGCACGG", "Kd": 4.62}, {"variant": "CCCAACGGCUGCCGAGCGAGAUGACGCUUGAGCGCCCCACUGAGGAUGCCCACGGGCGAUUGGGGCACGG", "Kd": 5.8}, {"variant": "CCCAACGGCUGCCGAGCGAGAUUACGCUUGAGCGCCUCACUGAGGAUGCCCACGGGCGAUUGGGGCACGG", "Kd": 10.1}, {"variant": "CCCAACGGCUGCCGAGCGAGAUUACGCUUGAGCGCCCCACUGAGGAUGCCCACGGGCGAUCGGGGCACGG", "Kd": 70.8}, {"variant": "CCCAACGGCUGCCGAGCGAGAUUACGCUUGAGCGCCCCACUGAGGAUGCCCACGGGCGAUAGGGGCACGG", "Kd": 29.3}, {"variant": "CCCAACGGCUGCCGAGCGAGAUUACGCUUGAGCGCCCCACUGAGGAUGCCUACGGGCGAUUGGGGCACGG", "Kd": 6.89}]}]}
